Laboratory results reported in ChEMBL document CHEMBL1156239, “Synthesis, anticonvulsant and antimicrobial activities of some new 2-acetylnaphthalene derivatives” (Bioorg Med Chem, 2010).
Converted amounts (≈) assume the structure as drawn. The source made the active and inactive calls. The calls are words filed in the database; no cut-off is given here.

What was measured:
[1] = system: Pseudomonas aeruginosa; assay: Antibacterial activity against Pseudomonas aeruginosa ATCC 27853 after 24 hrs by broth microdilution method; type: functional; conditions: ATCC 27853, 24 h
In short: (§1)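 Broth microdilution in Mueller Hinton broth; compound stocks in DMSO, diluted into test medium. Plates incubated at 35 °C and read visually after 24 h. MIC taken as lowest concentration preventing visible growth. Ampicillin reference.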

[2] = system: Candida parapsilosis; assay: Antifungal activity against Candida parapsilosis ATCC 22019 after 48 hrs by broth microdilution method; type: functional; conditions: Lodderomyces parapsilosis, ATCC 22019, 48 h
[3] = system: Mus musculus; assay: Neurotoxicity in CF1 mouse at 100 mg/kg, ip after 4 hrs by rotarod test; type: toxicity, organism-based; set-up: dose 100 mg/kg, route intraperitoneal; conditions: in vivo
In short: (§2)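 Male albino CF#1 mice (18–25.5 g) dosed ip with compound suspended in 0.5% methylcellulose, 0.5 h or 4 h before testing; neurotoxicity assessed by rotarod, scored as number toxic/number tested.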

[4] = system: Mus musculus; assay: Anticonvulsant activity in CF1 mouse assessed as inhibition of maximal electroshock-induced seizures at 30 mg/kg, ip after 0.5 hrs; type: functional, organism-based; set-up: dose 30 mg/kg
In short: (§3)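 Male albino CF#1 mice (18–25.5 g), compound suspended in 0.5% methylcellulose, given ip 0.5 h or 4 h before test. Eyes treated with 0.5% tetracaine HCl in saline; corneal-type MES at 60 Hz, 50 mA for 0.2 s; protection scored as animals protected/tested.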

[5] = system: Enterococcus faecalis; assay: Antibacterial activity against Enterococcus faecalis ATCC 29212 after 24 hrs by broth microdilution method; type: functional; conditions: ATCC 29212, 24 h; in short: as §1
[6] = system: Mus musculus; assay: Neurotoxicity in CF1 mouse at 300 mg/kg, ip after 4 hrs by rotarod test; type: toxicity, organism-based; set-up: dose 300 mg/kg, route intraperitoneal; conditions: in vivo; in short: as §2
[7] = system: Mus musculus; assay: Anticonvulsant activity in CF1 mouse assessed as inhibition of maximal electroshock-induced seizures at 300 mg/kg, ip after 0.5 hrs; type: functional, organism-based; set-up: dose 300 mg/kg; in short: as §3
[8] = system: Mus musculus; assay: Neurotoxicity in CF1 mouse at 100 mg/kg, ip after 0.5 hrs by rotarod test; type: toxicity, organism-based; set-up: dose 100 mg/kg, route intraperitoneal; conditions: in vivo; in short: as §2
[9] = system: Mus musculus; assay: Neurotoxicity in CF1 mouse at 30 mg/kg, ip after 4 hrs by rotarod test; type: toxicity, organism-based; set-up: dose 30 mg/kg, route intraperitoneal; conditions: in vivo; in short: as §2
[10] = system: Mus musculus; assay: Anticonvulsant activity in CF1 mouse assessed as inhibition of maximal electroshock-induced seizures at 100 mg/kg, ip after 0.5 hrs; type: functional, organism-based; set-up: dose 100 mg/kg; in short: as §3
[11] = system: Pichia kudriavzevii; assay: Antifungal activity against Candida krusei ATCC 6258 after 48 hrs by broth microdilution method; type: functional; conditions: ATCC 6258, 48 h
[12] = system: Staphylococcus aureus; assay: Antibacterial activity against Staphylococcus aureus ATCC 25923 after 24 hrs by broth microdilution method; type: functional; conditions: ATCC 25923, 24 h; in short: as §1
[13] = system: Mus musculus; assay: Neurotoxicity in CF1 mouse at 30 mg/kg, ip after 0.5 hrs by rotarod test; type: toxicity, organism-based; set-up: dose 30 mg/kg, route intraperitoneal; conditions: in vivo; in short: as §2
[14] = system: Mus musculus; assay: Anticonvulsant activity in CF1 mouse assessed as inhibition of maximal electroshock-induced seizures at 100 mg/kg, ip after 4 hrs; type: functional, organism-based; set-up: dose 100 mg/kg; in short: as §3
[15] = system: Mus musculus; assay: Anticonvulsant activity in CF1 mouse assessed as inhibition of maximal electroshock-induced seizures at 30 mg/kg, ip after 4 hrs; type: functional, organism-based; set-up: dose 30 mg/kg; in short: as §3
[16] = system: Mus musculus; assay: Anticonvulsant activity in CF1 mouse assessed as inhibition of maximal electroshock-induced seizures at 300 mg/kg, ip after 4 hrs; type: functional, organism-based; set-up: dose 300 mg/kg; in short: as §3
[17] = system: Escherichia coli; assay: Antibacterial activity against Escherichia coli ATCC 25922 after 24 hrs by broth microdilution method; type: functional; conditions: ATCC 25922, 24 h; in short: as §1
[18] = system: Mus musculus; assay: Neurotoxicity in CF1 mouse at 300 mg/kg, ip after 0.5 hrs by rotarod test; type: toxicity, organism-based; set-up: dose 300 mg/kg, route intraperitoneal; conditions: in vivo; in short: as §2
[19] = system: Mus musculus; assay: Anticonvulsant activity in CF1 mouse assessed as inhibition of maximal electroshock-induced […] seizures at 300 mg/kg, ip after 0.5 hrs; type: functional, organism-based; set-up: dose 300 mg/kg; in short: as §3
[20] = system: Mus musculus; assay: Neurotoxicity in CF1 mouse assessed as ability to grasp rotarod at 300 mg/kg, ip after 0.5 hrs by rotarod test; type: toxicity, organism-based; set-up: dose 300 mg/kg, route intraperitoneal; conditions: in vivo; in short: as §2
[21] = system: Mus musculus; assay: Neurotoxicity in CF1 mouse assessed as mortality at 300 mg/kg, ip after 4 hrs by rotarod test; type: toxicity, organism-based; set-up: dose 300 mg/kg, route intraperitoneal; conditions: in vivo
In short: (§4)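 Male albino CF#1 mice (18–25.5 g), free access to food and water except during testing, under NINDS Anticonvulsant Screening Program procedures. Compounds were suspended in 0.5% methylcellulose and given ip. Neurotoxicity was scored by rotarod 0.5 h and 4 h after dosing, at screening doses of 30, 100 or 300 mg/kg. Results are reported as affected/tested animals.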

[22] = system: Mus musculus; assay: Neurotoxicity in CF1 mouse assessed as ability to grasp rotarod at 300 mg/kg, ip after 4 hrs by rotarod test; type: toxicity, organism-based; set-up: dose 300 mg/kg, route intraperitoneal; conditions: in vivo; in short: as §4
[23] = system: Mus musculus; assay: Neurotoxicity in CF1 mouse assessed as hyperactivity at 300 mg/kg, ip after 0.5 hrs by rotarod test; type: toxicity, organism-based; set-up: dose 300 mg/kg, route intraperitoneal; conditions: in vivo

O=C(Cn1ccnc1)c1ccc2ccccc2c1O
MIC [1]: > 1020 µg/mL | MIC [2]: 32 µg/mL (≈ 127 µM) | Activity [3]: Non-toxic | inhibition [4]: inactive | MIC [5]: 64 µg/mL (≈ 254 µM) | Activity [6]: Non-toxic | inhibition [7]: Active | Activity [8]: Non-toxic | Activity [9]: Non-toxic | inhibition [10]: inactive | MIC [11]: 64 µg/mL (≈ 254 µM) | MIC [12]: 64 µg/mL (≈ 254 µM) | Activity [13]: Non-toxic | inhibition [14]: inactive | inhibition [15]: inactive | inhibition [16]: Active | MIC [17]: 1020 µg/mL (≈ 4060 µM)

OC(Cn1cncn1)(Cn1cncn1)c1ccc(F)cc1F [FLUCONAZOLE]
MIC [2]: 8 µg/mL (≈ 26.1 µM) | MIC [11]: 64 µg/mL (≈ 209 µM)

CC(C)(C)OC(=O)NCCCC(=O)OC(Cn1ccnc1)c1ccc2ccccc2c1 (stereo unspecified)
MIC [1]: > 1020 µg/mL | MIC [2]: > 1020 µg/mL | Activity [3]: Non-toxic | inhibition [4]: inactive | MIC [5]: 128 µg/mL (≈ 302 µM) | Activity [6]: Non-toxic | inhibition [7]: Active | Activity [9]: Non-toxic | inhibition [10]: Active | MIC [11]: > 1020 µg/mL | MIC [12]: 16 µg/mL (≈ 37.8 µM) | Activity [13]: Non-toxic | inhibition [14]: inactive | inhibition [15]: inactive | inhibition [16]: Active | MIC [17]: > 1020 µg/mL

CCCCC(=O)OC(C)c1ccc2ccccc2c1 (stereo unspecified)
Activity [3]: Non-toxic | inhibition [4]: inactive | Activity [6]: Non-toxic | inhibition [7]: inactive | Activity [8]: Non-toxic | Activity [9]: Non-toxic | inhibition [10]: inactive | Activity [18]: Non-toxic | Activity [13]: Non-toxic | inhibition [14]: inactive | inhibition [15]: inactive | inhibition [16]: inactive

Oc1c(C(O)Cn2ccnc2)ccc2ccccc12 (stereo unspecified)
MIC [1]: > 1020 µg/mL | MIC [2]: 512 µg/mL (≈ 2010 µM) | Activity [3]: Non-toxic | inhibition [4]: inactive | MIC [5]: 256 µg/mL (≈ 1010 µM) | Activity [6]: Non-toxic | inhibition [7]: inactive | Activity [8]: Non-toxic | Activity [9]: Non-toxic | inhibition [10]: inactive | MIC [11]: 512 µg/mL (≈ 2010 µM) | MIC [12]: 512 µg/mL (≈ 2010 µM) | Activity [13]: Non-toxic | inhibition [14]: inactive | inhibition [15]: inactive | inhibition [16]: inactive | MIC [17]: > 1020 µg/mL

CC(OC(=O)CCCNC(=O)OC(C)(C)C)c1ccc2ccccc2c1 (stereo unspecified)
Activity [3]: Non-toxic | inhibition [4]: inactive | Activity [6]: Non-toxic | inhibition [7]: inactive | Activity [9]: Non-toxic | inhibition [10]: inactive | Activity [18]: Non-toxic | Activity [13]: Non-toxic | inhibition [14]: inactive | inhibition [15]: inactive | inhibition [16]: inactive

CCCC(CCC)C(=O)OC(C)c1ccc2ccccc2c1 (stereo unspecified)
Activity [3]: Non-toxic | inhibition [4]: inactive | Activity [6]: Non-toxic | inhibition [7]: inactive | Activity [8]: Non-toxic | Activity [9]: Non-toxic | inhibition [10]: inactive | Activity [18]: Non-toxic | Activity [13]: Non-toxic | inhibition [14]: inactive | inhibition [15]: inactive | inhibition [16]: inactive

CCCC(=O)OC(Cn1ccnc1)c1ccc2ccccc2c1 (stereo unspecified)
MIC [1]: > 1020 µg/mL | MIC [2]: 64 µg/mL (≈ 208 µM) | Activity [3]: Non-toxic | inhibition [4]: inactive | MIC [5]: 128 µg/mL (≈ 415 µM) | Activity [6]: Non-toxic | inhibition [19]: Active | Activity [9]: Non-toxic | inhibition [10]: Active | MIC [11]: 256 µg/mL (≈ 830 µM) | MIC [12]: 8 µg/mL (≈ 25.9 µM) | Activity [20]: Toxic | Activity [13]: Non-toxic | inhibition [14]: inactive | inhibition [15]: inactive | inhibition [16]: Active | MIC [17]: > 1020 µg/mL

O=C(OC(Cn1ccnc1)c1ccc2ccccc2c1)c1ccc(Cl)cc1 (stereo unspecified)
MIC [1]: 1020 µg/mL (≈ 2720 µM) | MIC [2]: 512 µg/mL (≈ 1360 µM) | Activity [3]: Non-toxic | inhibition [4]: inactive | MIC [5]: 128 µg/mL (≈ 340 µM) | Activity [6]: Non-toxic | inhibition [7]: Active | Activity [8]: Non-toxic | Activity [9]: Non-toxic | inhibition [10]: inactive | MIC [11]: 512 µg/mL (≈ 1360 µM) | MIC [12]: 32 µg/mL (≈ 84.9 µM) | Activity [13]: Non-toxic | inhibition [14]: inactive | inhibition [15]: inactive | inhibition [16]: inactive | MIC [17]: 1020 µg/mL (≈ 2720 µM)

CCCCC(=O)OC(Cn1ccnc1)c1ccc2ccccc2c1 (stereo unspecified)
MIC [1]: > 1020 µg/mL | MIC [2]: 128 µg/mL (≈ 397 µM) | Activity [21]: Toxic | Activity [3]: Non-toxic | Activity [22]: Toxic | inhibition [4]: Active | MIC [5]: 32 µg/mL (≈ 99.3 µM) | Activity [6]: Toxic | inhibition [7]: Active | Activity [8]: Non-toxic | Activity [9]: Non-toxic | inhibition [10]: Active | MIC [11]: 128 µg/mL (≈ 397 µM) | MIC [12]: 8 µg/mL (≈ 24.8 µM) | Activity [13]: Non-toxic | Activity [23]: Toxic | inhibition [15]: inactive | MIC [17]: > 1020 µg/mL

CC(C)CC(=O)OC(C)c1ccc2ccccc2c1 (stereo unspecified)
Activity [3]: Non-toxic | inhibition [4]: inactive | Activity [6]: Non-toxic | inhibition [7]: inactive | Activity [8]: Non-toxic | Activity [9]: Non-toxic | inhibition [10]: inactive | Activity [18]: Non-toxic | Activity [13]: Non-toxic | inhibition [14]: inactive | inhibition [15]: inactive | inhibition [16]: inactive

C/C(=N\CCCC(=O)O)c1ccc2ccccc2c1O
Activity [3]: Non-toxic | inhibition [4]: inactive | Activity [6]: Non-toxic | inhibition [7]: inactive | Activity [8]: Non-toxic | Activity [9]: Non-toxic | inhibition [10]: inactive | Activity [18]: Toxic | Activity [13]: Non-toxic | inhibition [14]: inactive | inhibition [15]: inactive | inhibition [16]: inactive

CC1(C)S[C@@H]2[C@H](NC(=O)[C@H](N)c3ccccc3)C(=O)N2[C@H]1C(=O)O [AMPICILLIN]
MIC [5]: 2 µg/mL (≈ 5.72 µM) | MIC [12]: 1 µg/mL (≈ 2.86 µM) | MIC [17]: 8 µg/mL (≈ 22.9 µM)
